Converted amounts (≈) assume the structure as drawn.
Key:
Mus musculus [1] = experiment: Acute toxicity in AKR mouse up to 0.5 mmol/kg, ip; assay type: organism-based; details: in vivo
Mus musculus [2] = experiment: Antiinflammatory activity in AKR mouse assessed as inhibition of carrageenan-induced paw edema at 0.01 mmol/kg, ip measured after 3.5 hrs of carrageenan-challenge; assay type: functional
In short: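 AKR mice of both sexes (pregnant females excluded), 6-10 per group, fasted during the experiment. Edema induced by intradermal 0.05 mL of 2% carrageenin into the right hind paw. Compound given at 0.01 mmol/kg ip, suspended in water with Tween-80, at the same time as carrageenin.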

[3] = molecular target: T1, Prostaglandin G/H synthase 1 (Ovis aries) (UniProt P05979); experiment: (§1) Inhibition of ovine COX1 assessed as inhibition of PGF2a production by enzyme immunoassay; set-up: concentration or dose not given beside the values; details: concentration not given here
T1 sequence (whole entry): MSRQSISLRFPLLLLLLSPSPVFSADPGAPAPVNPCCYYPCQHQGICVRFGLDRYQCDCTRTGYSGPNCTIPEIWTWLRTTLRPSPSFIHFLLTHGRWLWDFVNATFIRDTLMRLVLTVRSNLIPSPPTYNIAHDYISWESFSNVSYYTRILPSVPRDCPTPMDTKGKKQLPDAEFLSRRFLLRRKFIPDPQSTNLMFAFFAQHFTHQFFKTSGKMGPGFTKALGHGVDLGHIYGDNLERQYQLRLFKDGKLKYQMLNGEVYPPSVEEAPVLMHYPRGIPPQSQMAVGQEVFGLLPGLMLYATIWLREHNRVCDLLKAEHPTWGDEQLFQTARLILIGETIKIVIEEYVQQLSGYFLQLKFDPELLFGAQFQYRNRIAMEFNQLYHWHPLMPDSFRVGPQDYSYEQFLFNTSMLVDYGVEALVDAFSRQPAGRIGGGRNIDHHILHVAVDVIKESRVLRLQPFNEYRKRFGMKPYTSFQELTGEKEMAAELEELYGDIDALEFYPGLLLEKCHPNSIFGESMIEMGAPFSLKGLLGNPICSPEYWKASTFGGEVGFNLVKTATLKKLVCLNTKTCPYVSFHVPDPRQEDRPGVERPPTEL
In short: (§2)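 Ovine COX-1 from a commercial screening kit, tested with 0.1 µM arachidonic acid, which is below the saturating level. COX-derived PGH2 is reduced by SnCl2 to PGF2a, quantified by enzyme immunoassay with a broad prostaglandin antibody. At least triplicate.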

[4] = molecular target: T2, Prostaglandin G/H synthase 1 (Ovis aries, UniProt P05979); experiment: as §1; in short: as §2
T2 sequence (P05979 whole entry): T1 sequence (whole entry)

[5] = (§3) Inhibition of soybean lipoxygenase assessed as inhibition of sodium linolate conversion to 13-hydroperoxylinoleic acid after 4 mins by spectrophotometry; set-up: species or system Glycine max; details: read-out: IC50
Glycine max = experiment: as §3
Aspergillus niger [6] = experiment: Fungicidal activity against Aspergillus niger ATCC 6275 after 72 hrs by serial subcultivation method; assay type: functional; details: ATCC 6275, 72 h
Aspergillus niger [7] = experiment: Antifungal activity against Aspergillus niger ATCC 6275 after 72 hrs by serial dilution technique; assay type: functional; details: ATCC 6275, 72 h
In short: (§4)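 Serial dilution in malt broth; compounds from 1 mg/ml stocks in 5% DMSO; 72 h at 28 °C. MIC is the lowest concentration with no visible growth under a binocular microscope. Run in duplicate, repeated three times.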

Aspergillus fumigatus [8] = experiment: Fungicidal activity against Aspergillus fumigatus after 72 hrs by serial subcultivation method; assay type: functional
Aspergillus flavus [9] = experiment: Fungicidal activity against Aspergillus flavus ATCC 9643 after 72 hrs by serial subcultivation method; assay type: functional; details: ATCC 9643, 72 h
Trichoderma viride [10] = experiment: Fungicidal activity against Trichoderma viride IAM 5061 after 72 hrs by serial subcultivation method; assay type: functional; details: IAM 5061, 72 h
Penicillium ochrochloron [11] = experiment: Fungicidal activity against Penicillium ochrochloron ATCC 9112 after 72 hrs by serial subcultivation method; assay type: functional; details: ATCC 9112, 72 h
Aspergillus flavus [12] = experiment: Antifungal activity against Aspergillus flavus ATCC 9643 after 72 hrs by serial dilution technique; assay type: functional; details: ATCC 9643, 72 h; in short: as §4
Talaromyces funiculosus [13] = experiment: Fungicidal activity against Penicillium funiculosum ATCC 36839 after 72 hrs by serial subcultivation method; assay type: functional; details: ATCC 36839, 72 h
Aspergillus fumigatus [14] = experiment: Antifungal activity against Aspergillus fumigatus after 72 hrs by serial dilution technique; assay type: functional; in short: as §4
Trichoderma viride [15] = experiment: Antifungal activity against Trichoderma viride IAM 5061 after 72 hrs by serial dilution technique; assay type: functional; details: IAM 5061, 72 h; in short: as §4
Penicillium ochrochloron [16] = experiment: Antifungal activity against Penicillium ochrochloron ATCC 9112 after 72 hrs by serial dilution technique; assay type: functional; details: ATCC 9112, 72 h; in short: as §4
Talaromyces funiculosus [17] = experiment: Antifungal activity against Penicillium funiculosum ATCC 36839 after 72 hrs by serial dilution technique; assay type: functional; details: ATCC 36839, 72 h; in short: as §4
Escherichia coli [18] = experiment: Bactericidal activity against Escherichia coli ATCC 35210 after 72 hrs by serial subcultivation method; assay type: functional; details: ATCC 35210, 72 h
Pseudomonas aeruginosa [19] = experiment: Bactericidal activity against Pseudomonas aeruginosa ATCC 27853 after 72 hrs by serial subcultivation method; assay type: functional; details: ATCC 27853, 72 h
Listeria monocytogenes [20] = experiment: Bactericidal activity against Listeria monocytogenes NCTC 7973 after 72 hrs by serial subcultivation method; assay type: functional; details: NCTC 7973, 72 h
Bacillus cereus [21] = experiment: Bactericidal activity against Bacillus cereus clinical isolate after 72 hrs by serial subcultivation method; assay type: functional
Micrococcus flavus [22] = experiment: Bactericidal activity against Micrococcus flavus ATCC 10240 after 72 hrs by serial subcultivation method; assay type: functional; details: ATCC 10240, 72 h
Staphylococcus aureus [23] = experiment: Bactericidal activity against Staphylococcus aureus ATCC 6538 after 72 hrs by serial subcultivation method; assay type: functional; details: ATCC 6538, 72 h
Escherichia coli [24] = experiment: Antibacterial activity against Escherichia coli ATCC 35210 after 24 hr by microdilution test; assay type: functional; details: ATCC 35210, 24 h
In short: (§5)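 Broth microdilution in LB medium, about 1.0×10^4 cfu per well; compounds from 1 mg/ml stocks in 5% DMSO. Incubated 24 h. MIC is the lowest concentration with no visible growth under a binocular microscope. Run in duplicate, repeated three times.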

Listeria monocytogenes [25] = experiment: Antibacterial activity against Listeria monocytogenes NCTC 7973 after 24 hr by microdilution test; assay type: functional; details: NCTC 7973, 24 h; in short: as §5
Pseudomonas aeruginosa [26] = experiment: Antibacterial activity against Pseudomonas aeruginosa ATCC 27853 after 24 hr by microdilution test; assay type: functional; details: ATCC 27853, 24 h; in short: as §5
Micrococcus flavus [27] = experiment: Antibacterial activity against Micrococcus flavus ATCC 10240 after 24 hr by microdilution test; assay type: functional; details: ATCC 10240, 24 h; in short: as §5
Bacillus cereus [28] = experiment: Antibacterial activity against Bacillus cereus clinical isolate after 24 hr by microdilution test; assay type: functional; in short: as §5
Staphylococcus aureus [29] = experiment: Antibacterial activity against Staphylococcus aureus ATCC 6538 after 24 hr by microdilution test; assay type: functional; details: ATCC 6538, 24 h; in short: as §5

Structure (SMILES) | Activity (Mus musculus [1]) | inhibition in vivo at 10 µmol/kg (Mus musculus [2]) [%] | inhibition [3] [%] | IC50 [5] [µM] | MFC (Aspergillus niger [6]) [µM] | MIC (Aspergillus niger [7]) [µM] | MFC (Aspergillus fumigatus [8]) [µM] | MFC (Aspergillus flavus [9]) [µM] | MFC (Trichoderma viride [10]) [µM] | MFC (Penicillium ochrochloron [11]) [µM] | MIC (Aspergillus flavus [12]) [µM] | MFC (Talaromyces funiculosus [13]) [µM] | MIC (Aspergillus fumigatus [14]) [µM] | MIC (Trichoderma viride [15]) [µM] | MIC (Penicillium ochrochloron [16]) [µM] | MIC (Talaromyces funiculosus [17]) [µM] | MBC (Escherichia coli [18]) [µM] | MBC (Pseudomonas aeruginosa [19]) [µM] | MBC (Listeria monocytogenes [20]) [µM] | MBC (Bacillus cereus [21]) [µM] | further results
Cc1ccc(/C=C2\S/C(=N/c3nccs3)NC2=O)cc1 | Non-toxic | 47 | 99 | 92 | 66 (≈ 19.9 µg/mL) | 49.4 (≈ 14.9 µg/mL) | 66 (≈ 19.9 µg/mL) | 66 (≈ 19.9 µg/mL) | 49.4 (≈ 14.9 µg/mL) | 66 (≈ 19.9 µg/mL) | 49.4 (≈ 14.9 µg/mL) | 66 (≈ 19.9 µg/mL) | 49.4 (≈ 14.9 µg/mL) | 33 (≈ 9.95 µg/mL) | 33 (≈ 9.95 µg/mL) | 49.4 (≈ 14.9 µg/mL) | 66 (≈ 19.9 µg/mL) | 24.7 (≈ 7.44 µg/mL) | 82.4 (≈ 24.8 µg/mL) | 33 (≈ 9.95 µg/mL) | IC50 [4]: 51 µM; inhibition (Glycine max): 67%; MBC (Micrococcus flavus [22]): 98.9 µM (≈ 29.8 µg/mL); MBC (Staphylococcus aureus [23]): 33 µM (≈ 9.95 µg/mL); MIC (Escherichia coli [24]): 33 µM (≈ 9.95 µg/mL); MIC (Listeria monocytogenes [25]): 66 µM (≈ 19.9 µg/mL); MIC (Pseudomonas aeruginosa [26]): 16.5 µM (≈ 4.97 µg/mL); MIC (Micrococcus flavus [27]): 66 µM (≈ 19.9 µg/mL); MIC (Bacillus cereus [28]): 16.5 µM (≈ 4.97 µg/mL); MIC (Staphylococcus aureus [29]): 24.7 µM (≈ 7.44 µg/mL)
O=C1N/C(=N\c2nccs2)S/C1=C\c1cccc(F)c1 | Non-toxic | 56.6 | 42 | 90 | 65.4 (≈ 20 µg/mL) | 32.7 (≈ 9.99 µg/mL) | 49.1 (≈ 15 µg/mL) | 65.4 (≈ 20 µg/mL) | 65.4 (≈ 20 µg/mL) | 65.4 (≈ 20 µg/mL) | 32.7 (≈ 9.99 µg/mL) | 65.4 (≈ 20 µg/mL) | 32.7 (≈ 9.99 µg/mL) | 32.7 (≈ 9.99 µg/mL) | 32.7 (≈ 9.99 µg/mL) | 32.7 (≈ 9.99 µg/mL) | 65.4 (≈ 20 µg/mL) | 32.7 (≈ 9.99 µg/mL) | 98.2 (≈ 30 µg/mL) | 32.7 (≈ 9.99 µg/mL) | inhibition (Glycine max): 72%; MBC (Micrococcus flavus [22]): 81.9 µM (≈ 25 µg/mL); MBC (Staphylococcus aureus [23]): 65.4 µM (≈ 20 µg/mL); MIC (Escherichia coli [24]): 32.7 µM (≈ 9.99 µg/mL); MIC (Listeria monocytogenes [25]): 81.9 µM (≈ 25 µg/mL); MIC (Pseudomonas aeruginosa [26]): 24.6 µM (≈ 7.51 µg/mL); MIC (Micrococcus flavus [27]): 65.4 µM (≈ 20 µg/mL); MIC (Bacillus cereus [28]): 24.6 µM (≈ 7.51 µg/mL); MIC (Staphylococcus aureus [29]): 32.7 µM (≈ 9.99 µg/mL)
O=C1N/C(=N\c2nccs2)S/C1=C\c1ccc(Br)cc1 | Non-toxic | 42.2 | 67 | 66 | 27.3 (≈ 10 µg/mL) | 13.7 (≈ 5.02 µg/mL) | 27.3 (≈ 10 µg/mL) | 27.3 (≈ 10 µg/mL) | 27.3 (≈ 10 µg/mL) | 27.3 (≈ 10 µg/mL) | 13.7 (≈ 5.02 µg/mL) | 27.3 (≈ 10 µg/mL) | 13.7 (≈ 5.02 µg/mL) | 13.7 (≈ 5.02 µg/mL) | 13.7 (≈ 5.02 µg/mL) | 20.5 (≈ 7.51 µg/mL) | 54.6 (≈ 20 µg/mL) | 54.6 (≈ 20 µg/mL) | 54.6 (≈ 20 µg/mL) | 54.6 (≈ 20 µg/mL) | MBC (Micrococcus flavus [22]): 54.6 µM (≈ 20 µg/mL); MBC (Staphylococcus aureus [23]): 27.3 µM (≈ 10 µg/mL); MIC (Escherichia coli [24]): 27.3 µM (≈ 10 µg/mL); MIC (Listeria monocytogenes [25]): 27.3 µM (≈ 10 µg/mL); MIC (Pseudomonas aeruginosa [26]): 27.3 µM (≈ 10 µg/mL); MIC (Micrococcus flavus [27]): 27.3 µM (≈ 10 µg/mL); MIC (Bacillus cereus [28]): 20.5 µM (≈ 7.51 µg/mL); MIC (Staphylococcus aureus [29]): 13.7 µM (≈ 5.02 µg/mL)
